Assay outcomes: PubChem, several laboratories
The entries come from a sample that favours hits as a whole.
CHOP inhibitor – CHOP inhibition in unfolded protein response | AID 2732 | 220,000 tested, 3.8% active | inhibition, % at 10 µM | CHO-K1 CHOP-promoter luciferase, tunicamycin-induced, 15-18 h;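 active = compounds that reduced the stress-induced luciferase reporter signal by more than about 70% of percent inhibition, limit read from the data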;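 note: 0% = tunicamycin plus vehicle and 100% = wells without tunicamycin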
A1 inh – inhibitors of the anti-apoptotic protein A1, read as caspase activation; caspase activation, % (test concentration not listed); MEF A1-2A-BIM cells, Caspase-Glo 3/7 luminescence, 3 h; percent of clofoctol response, vehicle zero; 330,000 tested, 0.066% active;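 active = over half of replicate activation scores above 10%, or exactly half above 10 with the replicate mean above 10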
UPR XBP1 act – adaptive UPR (XBP1) activation; CHO-XBP1 luciferase reporter, IRE1-XBP1 UPR activation, luminescence; percent of tunicamycin response, DMSO as zero; activation, % at 20 µM; 330,000 tested, 0.33% active; AID 463104;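 active = versus positive control, 20 µM dose yields 30% or more activation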;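 note: 100% = tunicamycin at 10 µg/mL and 0% = DMSO only wells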
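incubation = overnight seeding at 37 °C, 6 h compound treatment at 37 °C | assay system = CHO-XBP1 cells stably carrying IRE1-XBP1-driven luciferase reporter | input = 1000 cells per well | detection = luciferase luminescence | dosing = single point, 20 µM final compound, 1% DMSO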
CHOP UPR activ – activators of apoptotic arm of unfolded protein response (CHOP). CHO-CHOP luciferase reporter, UPR activation, luminescence; percent of tunicamycin response over DMSO baseline. activation, % at 10 µM. 330,000 tested, 0.34% active. AID 449763;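 active = at 10 µM dose, activation of 40% or more, normalized to positive control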;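 note: 100% = tunicamycin at 10 µg/mL and 0% = DMSO alone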
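Test system: CHO CHOP reporter cells. Input: 500 CHO-CHOP cells per well. Medium: F12 with 10% FBS. Technique: luciferase luminescence. Measure: percent activation relative to tunicamycin control. Dosing: 10 µM compound, 0.5% DMSO. Timing: 16-18 h cell attachment, then 6 h compound exposure, 37 °C.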
CHOP inh conf – confirmation of CHOP induction inhibitors; shares compounds with CHOP inhibitor; inhibition, % at 10 µM; 2,100 tested, 45% active; CHO-CHOP promoter luciferase reporter, tunicamycin-induced, luminescence;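 active = mean of three repeat readings of reporter signal inhibition above a set limit, cut at about 70% in these data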;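 note: 0% = tunicamycin plus vehicle and 100% = wells lacking tunicamycin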
The depositor's hits bear a star; . = no result shown.

SMILES | CHOP inhibitor | A1 inh | UPR XBP1 act | CHOP UPR activ | CHOP inh conf
CCOc1ccc(S(=O)(=O)N(CC(=O)N/N=C/c2ccc(-c3ccc([N+](=O)[O-])cc3)o2)c2ccccc2)cc1 | 36 | 0 | 0 | -2 | .
O=C(CSc1ccc(C(F)(F)F)cc1[N+](=O)[O-])Nc1ccccc1 | 97* | 0 | -1 | 0 | 3
OC(COCC(F)(F)C(F)(F)C(F)(F)C(F)F)Cn1c2ccccc2c2ccccc21 (stereo not given) | 108* | 0 | 2 | 4 | 110*
COCCn1c(SCc2ccc(Cl)cc2)nc2c1c(=O)[nH]c(=O)n2C | . | 0 | 6 | 1 | .
CSCCC(NS(=O)(=O)c1ccc(C)cc1)C(=O)N1CC=C(c2ccccc2)CC1 (stereo not given) | . | 0 | 0 | -1 | .
C(=N\Nc1ncnc2sc3c(c12)CCC3)/c1cccs1 | 102* | -1 | 6 | -1 | 73*
CC(C)CN(C(=O)Cn1nnc(-c2ccc(F)cc2)n1)C1CCS(=O)(=O)C1 (stereo not given) | . | 0 | -2 | 0 | .
CCn1c2ccccc2c2cc(NC(=O)CSc3nnc(-c4ccc(OC)cc4)n3N)ccc21 | 102* | 1 | 14 | -1 | 43
O=[N+]([O-])c1ccc(-c2nc(C(Cl)Cl)c3ccccc3n2)cc1 | 105* | 1 | -4 | -7 | 124*
CC(C#N)(NC(=O)CN1CCN(S(=O)(=O)c2ccccc2Cl)CC1)C1CC1 (stereo not given) | . | 1 | -1 | 1 | .
CCN1CCN(Cc2ccc(NC(=O)c3cc(NC(=O)c4cncc(-c5ccc(C#N)cc5)c4)cc(OC)c3)cc2C(F)(F)F)CC1 | 107* | 1 | -9 | 3 | 60
O=C(Nc1ccccc1)C1=C(c2ccccc2)S(=O)(=O)CCS1(=O)=O | 108* | . | . | . | 110*
COc1ccc(Br)cc1C(=O)Nc1ccc(C(=O)NCC(C)C)cc1 | 56 | 0 | 2 | -1 | .
O=C(CCNC(=O)c1ccco1)Nc1nc(-c2ccccc2)cs1 | . | -4 | -1 | 3 | .
Cc1cccc(-c2cc(C(=O)Nc3ccc4c(c3)OCCO4)c3ccccc3n2)c1 | 35 | 0 | -4 | 3 | .
Cc1cccc(C)c1OCC(O)Cn1c2ccccc2c2ccccc21 (stereo not given) | 107* | -1 | -2 | -1 | -48
O=C(COc1cccc(Br)c1)NN=C1c2ccccc2-c2ccccc21 | 9 | 1 | 1 | 3 | .
COc1ccc(/C=N/NC(=O)c2nc(Cl)c(Cl)c(N)c2Cl)cc1COc1ccc(F)cc1F | 100* | 1 | 6 | 3 | 36
CCOc1cc(/C=N/NC(N)=O)cc(Br)c1OCc1ccccc1 | . | 0 | 0 | 0 | .
COc1ccc(N2CCN(C(=O)CCNC(=O)c3ccc(C(C)(C)C)cc3)CC2)cc1 | 41 | 0 | -1 | 0 | .
O=S(=O)(c1ccc(F)cc1)N1CCCN(c2nccc(C(F)(F)F)n2)CC1 | 15 | 1 | -1 | 0 | .
CCOC(=O)C1=C(c2ccccc2)OC(N)=C(C#N)C1C1CCCCC1 (stereo not given) | 109* | 0 | 0 | -2 | 52
CCOC(=O)c1c(C)[nH]c(C)c1C(=O)COC(=O)c1cccs1 | . | 0 | -1 | 1 | .
COc1ccc(CCN(C)C(=O)CCNS(=O)(=O)c2ccccc2C(F)(F)F)cc1OC | . | -1 | -2 | 1 | .
CCC/C=N/NC(=O)c1cccc(Br)c1 | 4 | -1 | -1 | -1 | .
SMILES | CHOP inhibitor | A1 inh | UPR XBP1 act | CHOP UPR activ | CHOP inh conf
O=C(CC1SC(=O)N(Cc2ccccc2Cl)C1=O)Nc1nccs1 (stereo not given) | 31 | 0 | 0 | -1 | .
Nc1nonc1C(=O)NCCN=Cc1cc(Cc2ccccc2)cc(Br)c1O | 104* | -1 | 0 | 0 | 12
Cc1cccc(/C=N\NC(=O)c2ccc(Cl)cc2)c1O | 98* | -1 | 2 | 7 | 17
Cc1ccc2[nH]c3c(c2c1)CN(C(=O)CN1CCN(c2cccc(C)c2C)CC1)CC3 | 102* | 0 | -5 | -1 | 112*
O=C(CN1C(=O)S/C(=C\c2ccc(Cl)cc2)C1=O)NNC(=O)c1ccccc1O | 106* | 0 | . | . | 14
O=c1nc(Nc2ccc(OCc3ccccc3)cc2)sc2ncccc12 | 102* | 0 | 0 | -1 | -24
Cc1ccnc(NS(=O)(=O)c2ccc(NC(=O)c3ccc([N+](=O)[O-])s3)cc2)n1 | -9 | 1 | -3 | -1 | .
Cc1nc(Nc2nc(CSc3nc4ccccc4[nH]3)cc(=O)[nH]2)nc2ccccc12 | 99* | 0 | 6 | 2 | 87*
Cc1cccc(C)c1OCC(O)CN1CCN(c2ccccn2)CC1 (stereo not given) | 17 | 0 | -1 | 0 | .
COc1ccc(-c2cc(C3CCN(Cc4cccc(C(F)(F)F)c4)CC3)[nH]n2)cc1 | 106* | 0 | -1 | -4 | 104*
Cc1ccc(CSc2nc3ccncc3n2CC(=O)Nc2cc(C)cc(C)c2)cc1 | 96* | 1 | -1 | 5 | 26
Cc1ccn(CC(=O)N2CCCC(N3CCN(c4ccccc4F)CC3)C2)n1 (stereo not given) | . | . | 0 | 0 | .
CCC(=O)NC(Nc1sc2c(c1C(=O)OC)CCC2)C(Cl)(Cl)Cl (stereo not given) | 43 | 1 | -4 | 1 | .
Cc1c(C(=O)OC/C(O)=C(\C#N)c2nc3ccccc3[nH]2)oc2ccc(Br)cc12 | 103* | 0 | 2 | 3 | 13
Nc1ccc2c(c1)C(=O)C(=O)c1ccccc1-2 | . | 0 | -8 | -8 | 140*
OC1(c2ccc(Br)cc2)CCNCC1 | 101* | 0 | 1 | 0 | 25
O=C(CN1C(=O)C(=O)N(C2CCCC2)C1=O)Nc1ccc(F)cc1F | . | . | -2 | 1 | .
COc1ccc(/C=C2\Sc3ccc(C(=O)NCCCN4CCCC4)cc3N(C)C2=O)cc1OC | . | 0 | 0 | -1 | .
C/C(CC(=O)Nc1ccc(C)c(Cl)c1)=N\NC(=O)c1cccc(O)c1 | . | -1 | -2 | -1 | .
O=C1C(C2=NC(c3ccccn3)C3C(=O)N(c4ccc(Cl)cc4Cl)C(=O)C23)=C(O)c2ccccc21 (stereo not given) | 105* | 1 | 3 | 20 | 118*
CCc1ccc(S(=O)(=O)/N=C2\C=CC(=O)c3ccccc32)cc1 | -30 | 1 | 18 | 14 | .
NC(=S)NC1CCS(=O)(=O)C1 (stereo not given) | 16 | 1 | -4 | 0 | .
O=C(NCc1ccccn1)c1ccc(NS(=O)(=O)c2ccccc2)cc1 | . | 0 | -7 | 1 | .
Cc1ccccc1N(C(=O)Cc1c[nH]c2ccccc12)C(C(=O)NC1CCCCC1)c1ccco1 (stereo not given) | 103* | 0 | 6 | 2 | 51
CCc1ccc(C(=O)NNC(=O)C2CSC3(C)CCC(=O)N23)cc1 (stereo not given) | . | 0 | 1 | 2 | .
COC(=O)c1cc(S(=O)(=O)Nc2cc(OC)cc(OC)c2)c[nH]1 | . | 0 | -5 | 2 | .
CCN(Cc1ccccc1)S(=O)(=O)c1ccc(C(=O)N(CCCN(C)C)c2nc3cc(C)cc(C)c3s2)cc1 | . | -1 | 18 | 24 | .
COc1ccc(NC2=CC(c3ccc(OC)cc3)N(c3ccc(OC)cc3)C2=O)cc1 (stereo not given) | 18 | 1 | 3 | -3 | .
COC(=O)Oc1ccc(/C=N/NC(=O)CSCc2ccccc2Br)cc1OC | 96* | 0 | 6 | 1 | 75*
